Measured values: ChEMBL document CHEMBL1136812, “Structure-activity relationships of dimethindene derivatives as new M2-selective muscarinic receptor antagonists” (J Med Chem, 2003)

Assays:
Type in all cases: cell-based
Histamine H1 receptor = Histamine H1 receptor (Homo sapiens, UniProt P35367); experiment: Compound was evaluated for binding affinity towards cloned human histamine H1 receptors stably expressed in CHO-K1 cells using [3H]mepyramine
How it was run: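 CHO-K1 membranes with stable human H1 receptor, 18 µg/mL final protein. […] Nonspecific binding with 0.1 mM terfenadine. Filtered and counted. Ki by Cheng-Prusoff. pKi mean ± SD, ≥3 experiments in duplicate.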

[1] = biological target: T1, Muscarinic acetylcholine receptor M2 (Homo sapiens, UniProt P08172); experiment: Binding affinity towards cloned human muscarinic acetylcholine receptor M2 stably expressed in CHO-K1 cells using [3H]N-methylscopolamine
T1 sequence (P08172 whole entry): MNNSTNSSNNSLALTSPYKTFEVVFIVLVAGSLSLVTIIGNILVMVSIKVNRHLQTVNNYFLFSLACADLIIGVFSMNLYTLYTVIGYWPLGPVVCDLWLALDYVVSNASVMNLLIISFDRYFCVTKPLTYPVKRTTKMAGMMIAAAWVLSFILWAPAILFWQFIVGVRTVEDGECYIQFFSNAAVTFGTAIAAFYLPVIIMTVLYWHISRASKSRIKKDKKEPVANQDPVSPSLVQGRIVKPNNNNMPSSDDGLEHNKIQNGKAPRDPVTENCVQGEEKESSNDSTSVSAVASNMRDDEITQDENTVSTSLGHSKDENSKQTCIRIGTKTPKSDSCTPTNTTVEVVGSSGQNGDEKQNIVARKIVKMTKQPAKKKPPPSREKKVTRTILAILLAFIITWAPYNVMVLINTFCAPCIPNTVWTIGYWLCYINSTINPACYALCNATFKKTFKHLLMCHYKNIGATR

[2] = biological target: T2, Muscarinic acetylcholine receptor M1 (Homo sapiens, UniProt P11229); experiment: Binding affinity towards cloned human muscarinic acetylcholine receptor M1 stably expressed in CHO-K1 cells using [3H]N-methylscopolamine
T2 sequence (P11229 whole entry): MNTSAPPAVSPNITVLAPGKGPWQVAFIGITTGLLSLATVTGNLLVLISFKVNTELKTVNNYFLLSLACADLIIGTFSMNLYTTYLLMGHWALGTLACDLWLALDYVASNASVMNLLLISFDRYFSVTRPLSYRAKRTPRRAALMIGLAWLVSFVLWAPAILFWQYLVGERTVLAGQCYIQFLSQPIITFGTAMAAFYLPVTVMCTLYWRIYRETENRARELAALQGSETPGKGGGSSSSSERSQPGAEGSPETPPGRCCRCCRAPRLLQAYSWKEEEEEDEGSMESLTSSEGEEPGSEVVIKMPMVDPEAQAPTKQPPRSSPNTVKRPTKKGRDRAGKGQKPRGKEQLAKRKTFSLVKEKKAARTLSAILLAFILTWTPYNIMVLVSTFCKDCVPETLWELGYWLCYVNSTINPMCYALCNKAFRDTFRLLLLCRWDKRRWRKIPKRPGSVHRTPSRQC

[3] = biological target: T3, Muscarinic acetylcholine receptor M4 (Homo sapiens, UniProt P08173); experiment: Binding affinity towards cloned human muscarinic acetylcholine receptor M4 stably expressed in CHO-K1 cells using [3H]N-methylscopolamine
T3 sequence (P08173 whole entry): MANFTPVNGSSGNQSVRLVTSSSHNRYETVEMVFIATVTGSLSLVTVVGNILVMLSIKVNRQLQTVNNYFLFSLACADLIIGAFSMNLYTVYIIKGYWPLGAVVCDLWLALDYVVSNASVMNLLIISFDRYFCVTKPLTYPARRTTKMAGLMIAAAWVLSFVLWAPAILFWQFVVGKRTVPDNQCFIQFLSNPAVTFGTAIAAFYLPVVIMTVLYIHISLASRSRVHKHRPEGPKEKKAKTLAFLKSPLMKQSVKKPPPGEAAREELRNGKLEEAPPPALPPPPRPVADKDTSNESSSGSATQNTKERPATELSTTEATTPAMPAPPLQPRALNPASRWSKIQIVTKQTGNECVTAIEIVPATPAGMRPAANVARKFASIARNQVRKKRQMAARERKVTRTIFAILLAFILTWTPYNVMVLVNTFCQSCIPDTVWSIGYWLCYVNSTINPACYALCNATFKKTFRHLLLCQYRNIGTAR

[4] = biological target: T4, Muscarinic acetylcholine receptor M5 (Homo sapiens, UniProt P08912); experiment: Binding affinity towards cloned human muscarinic acetylcholine receptor M5 stably expressed in CHO-K1 cells using [3H]N-methylscopolamine
T4 sequence (P08912 whole entry): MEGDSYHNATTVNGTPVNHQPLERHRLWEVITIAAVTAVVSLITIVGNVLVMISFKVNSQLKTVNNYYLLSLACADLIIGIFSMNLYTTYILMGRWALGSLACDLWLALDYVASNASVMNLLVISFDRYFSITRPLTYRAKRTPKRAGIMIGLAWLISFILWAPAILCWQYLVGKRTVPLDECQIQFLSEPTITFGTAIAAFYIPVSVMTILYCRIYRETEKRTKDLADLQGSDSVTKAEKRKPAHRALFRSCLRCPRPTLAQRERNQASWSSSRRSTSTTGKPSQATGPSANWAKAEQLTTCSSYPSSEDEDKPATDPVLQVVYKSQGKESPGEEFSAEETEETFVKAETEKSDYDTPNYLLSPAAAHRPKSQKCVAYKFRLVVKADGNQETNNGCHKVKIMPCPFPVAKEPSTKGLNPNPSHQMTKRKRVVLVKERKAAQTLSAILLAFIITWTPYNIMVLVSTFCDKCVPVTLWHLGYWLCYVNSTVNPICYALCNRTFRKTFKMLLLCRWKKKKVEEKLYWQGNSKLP

[5] = biological target: Muscarinic acetylcholine receptor M3 (Homo sapiens, UniProt P20309); experiment: Binding affinity towards cloned human muscarinic acetylcholine receptor M3 stably expressed in CHO-K1 cells using [3H]N-methylscopolamine
Sequence of Muscarinic acetylcholine receptor M3 (P20309 whole entry): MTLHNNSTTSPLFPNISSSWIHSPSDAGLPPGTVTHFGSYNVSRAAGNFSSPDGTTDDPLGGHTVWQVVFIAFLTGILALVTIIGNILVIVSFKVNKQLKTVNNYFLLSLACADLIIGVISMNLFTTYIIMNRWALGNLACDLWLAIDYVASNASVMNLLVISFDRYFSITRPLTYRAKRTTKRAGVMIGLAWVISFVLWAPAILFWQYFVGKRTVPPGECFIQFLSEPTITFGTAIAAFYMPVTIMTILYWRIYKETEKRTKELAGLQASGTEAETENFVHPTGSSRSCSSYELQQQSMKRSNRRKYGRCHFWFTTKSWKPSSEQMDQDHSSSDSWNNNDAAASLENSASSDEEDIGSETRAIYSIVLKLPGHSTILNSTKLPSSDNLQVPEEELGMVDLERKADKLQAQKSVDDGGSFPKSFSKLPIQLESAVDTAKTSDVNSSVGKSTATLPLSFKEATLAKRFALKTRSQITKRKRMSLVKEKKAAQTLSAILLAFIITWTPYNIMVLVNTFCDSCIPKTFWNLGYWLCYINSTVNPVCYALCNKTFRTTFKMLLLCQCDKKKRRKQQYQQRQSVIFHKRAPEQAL

Sequence of Histamine H1 receptor (P35367 whole entry): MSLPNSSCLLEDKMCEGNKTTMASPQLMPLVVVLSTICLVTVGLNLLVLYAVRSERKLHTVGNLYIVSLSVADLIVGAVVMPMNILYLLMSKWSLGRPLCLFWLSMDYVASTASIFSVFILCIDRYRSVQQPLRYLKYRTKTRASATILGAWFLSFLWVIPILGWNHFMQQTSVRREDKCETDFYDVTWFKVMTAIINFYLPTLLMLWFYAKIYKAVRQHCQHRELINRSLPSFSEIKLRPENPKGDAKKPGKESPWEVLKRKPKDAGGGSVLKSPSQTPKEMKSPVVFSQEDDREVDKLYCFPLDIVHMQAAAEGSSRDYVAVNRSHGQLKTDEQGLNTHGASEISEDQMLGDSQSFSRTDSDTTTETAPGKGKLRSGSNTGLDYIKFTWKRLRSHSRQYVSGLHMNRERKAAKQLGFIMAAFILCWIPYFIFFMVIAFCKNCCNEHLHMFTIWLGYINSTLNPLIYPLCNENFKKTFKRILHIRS

With C[C@H](C1=C(CCN(C)C)Cc2ccccc21)c1ccccn1 [(S)-(+)-DIMETHINDENE] the Ki (Histamine H1 receptor) was 0.000437 µM, the Ki [1] was 1.23 µM and the Ki [2] was 1.86 µM. The Ki [3] was 3.89 µM, the Ki [4] was 2.69 µM and the Ki [5] was 3.39 µM.
